{
  "source": "ChEMBL document CHEMBL3864151",
  "about": "“Discovery of imidazopyridazines as potent Pim-1/2 kinase inhibitors” (Bioorg Med Chem Lett, 2016)",
  "key": {"[1]": {"experiment": "Clearance in Sprague-Dawley rat at 2 mg/kg, iv", "format": "ADME, organism-based", "conditions": "in vivo", "method_in_brief": "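Male Sprague Dawley rats, 3 animals per dosing route, mean values. iv dose 2 mg/kg as a solution in DMSO; po dose 5 mg/kg in 1% Tween 80, 2% HPMC, 97% water/methanesulfonic acid pH 2.2.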"}, "[2]": {"molecular_target": "Voltage-gated inwardly rectifying potassium channel KCNH2 (Homo sapiens, UniProt Q12809)", "experiment": "Inhibition of radiolabeled dofetilide binding to human ERG expressed in HEK293 cells"}, "[3]": {"molecular_target": "Casein kinase II subunit alpha (Homo sapiens) (UniProt P68400)", "sequence (P68400 whole entry, looked up)": "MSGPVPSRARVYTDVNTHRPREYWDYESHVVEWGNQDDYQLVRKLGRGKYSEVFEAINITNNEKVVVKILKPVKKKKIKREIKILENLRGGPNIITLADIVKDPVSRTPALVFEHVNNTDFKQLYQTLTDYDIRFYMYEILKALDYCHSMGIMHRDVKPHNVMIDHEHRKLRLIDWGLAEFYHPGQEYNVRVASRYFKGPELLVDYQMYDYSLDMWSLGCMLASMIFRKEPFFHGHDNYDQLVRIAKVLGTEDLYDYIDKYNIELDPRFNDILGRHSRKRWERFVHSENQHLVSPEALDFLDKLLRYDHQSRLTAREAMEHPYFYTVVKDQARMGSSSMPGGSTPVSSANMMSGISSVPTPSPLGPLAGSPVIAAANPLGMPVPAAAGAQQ", "experiment": "Competitive binding affinity to full length wild type human CSNK2A1 expressed in mammalian expression system at 10 uM by kinomescan method relative to control", "method_in_brief": "(§1)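 DiscoveRX scanMAX kinase panel of protein and lipid kinases and common mutants; competitive binding of compound at 10 µM expressed as percentage of control (POC).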"}, "[4]": {"molecular_target": "Mitogen-activated protein kinase 15 (Homo sapiens) (UniProt Q8TD08)", "sequence (Q8TD08 whole entry)": "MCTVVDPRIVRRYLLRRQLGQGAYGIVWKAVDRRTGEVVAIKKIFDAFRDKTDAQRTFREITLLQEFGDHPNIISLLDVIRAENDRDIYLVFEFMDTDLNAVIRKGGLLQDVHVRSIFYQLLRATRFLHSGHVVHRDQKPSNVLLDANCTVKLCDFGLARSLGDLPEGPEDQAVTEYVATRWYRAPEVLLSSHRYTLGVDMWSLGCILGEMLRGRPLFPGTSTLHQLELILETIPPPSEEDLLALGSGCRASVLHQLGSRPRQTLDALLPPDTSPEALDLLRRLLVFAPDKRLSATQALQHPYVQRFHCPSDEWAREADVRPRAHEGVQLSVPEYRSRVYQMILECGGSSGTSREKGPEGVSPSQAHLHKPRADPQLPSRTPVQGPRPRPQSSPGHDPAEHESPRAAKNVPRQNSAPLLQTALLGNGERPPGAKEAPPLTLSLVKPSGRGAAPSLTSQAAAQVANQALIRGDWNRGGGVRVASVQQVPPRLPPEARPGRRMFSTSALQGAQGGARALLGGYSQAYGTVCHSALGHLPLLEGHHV", "experiment": "Competitive binding affinity to partial length wild type human ERK8 expressed in bacterial expression system at 10 uM by kinomescan method relative to control", "method_in_brief": "as §1"}, "[5]": {"test_system": "Receptor-type tyrosine-protein kinase FLT3 (Homo sapiens), P36888 [D835Y]", "experiment": "Competitive binding affinity to partial length […] human FLT3 D835Y expressed in bacterial expression system at 10 uM by kinomescan method relative to control", "method_in_brief": "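Single-concentration (10 µM) screen in the scanMAX competition-binding panel of protein and lipid kinases and their common mutants. Binding is expressed as percentage of control (POC).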"}, "[6]": {"molecular_target": "Homeodomain-interacting protein kinase 1 (Homo sapiens) (UniProt Q86Z02)", "sequence (Q86Z02 whole entry, looked up)": "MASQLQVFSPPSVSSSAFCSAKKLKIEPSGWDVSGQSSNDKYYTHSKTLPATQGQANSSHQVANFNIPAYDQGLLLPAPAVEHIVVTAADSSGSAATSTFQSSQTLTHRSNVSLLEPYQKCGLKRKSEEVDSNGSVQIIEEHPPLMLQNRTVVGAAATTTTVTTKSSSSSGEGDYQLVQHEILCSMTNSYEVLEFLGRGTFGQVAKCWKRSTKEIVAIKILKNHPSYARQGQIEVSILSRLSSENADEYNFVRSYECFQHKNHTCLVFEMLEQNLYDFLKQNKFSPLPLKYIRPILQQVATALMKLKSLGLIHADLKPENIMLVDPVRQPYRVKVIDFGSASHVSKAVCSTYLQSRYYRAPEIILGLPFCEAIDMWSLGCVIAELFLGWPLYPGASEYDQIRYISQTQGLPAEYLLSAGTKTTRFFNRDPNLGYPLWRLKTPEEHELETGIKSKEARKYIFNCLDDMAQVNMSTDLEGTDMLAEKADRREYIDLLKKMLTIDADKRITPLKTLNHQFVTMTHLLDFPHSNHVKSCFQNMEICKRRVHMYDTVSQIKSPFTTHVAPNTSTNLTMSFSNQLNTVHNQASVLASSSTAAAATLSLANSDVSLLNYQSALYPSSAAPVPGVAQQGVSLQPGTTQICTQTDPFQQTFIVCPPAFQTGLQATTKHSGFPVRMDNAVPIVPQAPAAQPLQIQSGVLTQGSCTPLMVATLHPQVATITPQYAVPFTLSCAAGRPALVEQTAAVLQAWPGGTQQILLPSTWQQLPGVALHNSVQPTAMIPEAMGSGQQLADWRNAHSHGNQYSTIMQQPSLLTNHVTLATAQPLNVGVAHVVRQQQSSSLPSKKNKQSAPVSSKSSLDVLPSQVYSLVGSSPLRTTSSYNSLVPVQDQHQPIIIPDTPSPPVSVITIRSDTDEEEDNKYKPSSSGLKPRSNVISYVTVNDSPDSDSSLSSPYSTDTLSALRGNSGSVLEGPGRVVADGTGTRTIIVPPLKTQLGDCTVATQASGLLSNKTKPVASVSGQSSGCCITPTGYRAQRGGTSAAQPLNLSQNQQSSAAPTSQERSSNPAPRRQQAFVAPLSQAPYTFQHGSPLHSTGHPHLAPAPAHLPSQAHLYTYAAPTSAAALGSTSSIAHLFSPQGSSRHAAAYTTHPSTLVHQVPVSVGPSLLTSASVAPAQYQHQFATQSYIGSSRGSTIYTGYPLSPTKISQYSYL", "experiment": "Competitive binding affinity to partial length wild type human HIPK1 expressed in mammalian expression system at 10 uM by kinomescan method relative to control", "method_in_brief": "as §1"}, "[7]": {"molecular_target": "Mitogen-activated protein kinase 13 (Homo sapiens) (UniProt O15264)", "sequence (O15264 whole entry)": "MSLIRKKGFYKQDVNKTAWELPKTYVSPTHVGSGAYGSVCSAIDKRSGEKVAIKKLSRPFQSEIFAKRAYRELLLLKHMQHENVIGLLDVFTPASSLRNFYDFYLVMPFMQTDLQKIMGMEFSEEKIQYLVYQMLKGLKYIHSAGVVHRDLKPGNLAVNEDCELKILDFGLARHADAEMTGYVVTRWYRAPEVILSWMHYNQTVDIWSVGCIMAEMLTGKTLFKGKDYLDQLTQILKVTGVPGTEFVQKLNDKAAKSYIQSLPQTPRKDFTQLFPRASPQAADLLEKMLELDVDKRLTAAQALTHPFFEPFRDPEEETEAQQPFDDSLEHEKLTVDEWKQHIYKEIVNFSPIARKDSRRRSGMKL", "experiment": "Competitive binding affinity to full length wild type human p38delta expressed in bacterial expression system at 10 uM by kinomescan method relative to control", "method_in_brief": "as §1"}, "[8]": {"molecular_target": "Serine/threonine-protein kinase TAO1 (Homo sapiens) (UniProt Q7L7X3)", "sequence (Q7L7X3 whole entry)": "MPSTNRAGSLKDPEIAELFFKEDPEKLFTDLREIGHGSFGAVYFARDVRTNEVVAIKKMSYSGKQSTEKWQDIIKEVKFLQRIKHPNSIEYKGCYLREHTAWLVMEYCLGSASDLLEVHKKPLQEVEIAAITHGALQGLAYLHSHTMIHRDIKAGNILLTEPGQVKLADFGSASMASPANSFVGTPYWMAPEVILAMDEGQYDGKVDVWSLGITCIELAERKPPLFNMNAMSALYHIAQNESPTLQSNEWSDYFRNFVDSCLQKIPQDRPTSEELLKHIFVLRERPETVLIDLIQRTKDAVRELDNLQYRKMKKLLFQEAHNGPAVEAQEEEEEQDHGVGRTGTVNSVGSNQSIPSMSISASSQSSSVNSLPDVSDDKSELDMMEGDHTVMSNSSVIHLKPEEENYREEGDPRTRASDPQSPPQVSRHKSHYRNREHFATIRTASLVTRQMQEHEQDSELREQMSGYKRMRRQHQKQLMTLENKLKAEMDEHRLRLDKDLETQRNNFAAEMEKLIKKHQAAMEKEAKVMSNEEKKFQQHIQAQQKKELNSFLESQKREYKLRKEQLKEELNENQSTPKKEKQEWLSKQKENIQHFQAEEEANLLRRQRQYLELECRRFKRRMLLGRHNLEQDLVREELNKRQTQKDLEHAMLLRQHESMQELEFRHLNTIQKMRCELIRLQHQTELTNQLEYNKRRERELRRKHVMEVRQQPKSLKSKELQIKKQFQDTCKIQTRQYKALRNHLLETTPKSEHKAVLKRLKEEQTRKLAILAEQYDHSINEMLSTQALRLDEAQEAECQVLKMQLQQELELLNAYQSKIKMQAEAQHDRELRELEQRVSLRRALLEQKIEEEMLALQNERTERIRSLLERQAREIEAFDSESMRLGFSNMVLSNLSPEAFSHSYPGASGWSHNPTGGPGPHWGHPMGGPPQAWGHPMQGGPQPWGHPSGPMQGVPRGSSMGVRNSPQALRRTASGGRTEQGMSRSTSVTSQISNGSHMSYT", "experiment": "Competitive binding affinity to partial length wild type human TAOK1 expressed in mammalian expression system at 10 uM by kinomescan method relative to control", "method_in_brief": "as §1"}, "[9]": {"molecular_target": "Serine/threonine-protein kinase TAO3 (Homo sapiens) (UniProt Q9H2K8)", "sequence (Q9H2K8 whole entry)": "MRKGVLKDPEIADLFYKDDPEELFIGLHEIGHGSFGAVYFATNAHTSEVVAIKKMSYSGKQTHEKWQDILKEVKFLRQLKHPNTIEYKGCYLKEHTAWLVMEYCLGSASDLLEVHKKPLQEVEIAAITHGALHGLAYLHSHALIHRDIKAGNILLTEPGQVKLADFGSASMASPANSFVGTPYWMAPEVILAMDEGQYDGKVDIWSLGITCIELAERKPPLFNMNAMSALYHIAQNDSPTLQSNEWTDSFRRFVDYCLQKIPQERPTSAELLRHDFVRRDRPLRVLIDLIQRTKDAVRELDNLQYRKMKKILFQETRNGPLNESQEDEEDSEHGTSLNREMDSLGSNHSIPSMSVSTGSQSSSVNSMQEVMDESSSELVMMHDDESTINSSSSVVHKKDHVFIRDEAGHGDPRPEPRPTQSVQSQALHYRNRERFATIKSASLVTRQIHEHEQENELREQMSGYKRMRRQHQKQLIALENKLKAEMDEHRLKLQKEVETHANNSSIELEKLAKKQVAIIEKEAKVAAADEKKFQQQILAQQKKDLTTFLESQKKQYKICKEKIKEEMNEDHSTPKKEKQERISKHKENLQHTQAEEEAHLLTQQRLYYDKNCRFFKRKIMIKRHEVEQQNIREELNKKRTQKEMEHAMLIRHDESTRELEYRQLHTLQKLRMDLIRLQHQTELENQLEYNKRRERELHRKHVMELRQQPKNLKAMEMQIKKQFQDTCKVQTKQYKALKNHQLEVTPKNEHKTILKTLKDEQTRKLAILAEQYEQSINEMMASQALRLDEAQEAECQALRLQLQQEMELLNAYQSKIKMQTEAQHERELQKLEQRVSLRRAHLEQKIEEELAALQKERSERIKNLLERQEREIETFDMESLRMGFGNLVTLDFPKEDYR", "experiment": "Competitive binding affinity to partial length wild type human TAOK3 expressed in mammalian expression system at 10 uM by kinomescan method relative to control", "method_in_brief": "as §1"}, "[10]": {"experiment": "Antiproliferative activity against human KMS12PE cells after 72 hrs by CellTiter-Glo assay", "format": "functional, cell-based", "conditions": "KMS-12-PE"}, "[11]": {"experiment": "Antiproliferative activity against human KMS26 cells after 72 hrs by CellTiter-Glo assay", "format": "functional, cell-based", "conditions": "KMS-26, 72 h"}, "[12]": {"experiment": "Antiproliferative activity against human MM1R cells after 72 hrs by CellTiter-Glo assay", "format": "functional, cell-based", "conditions": "MM.1R"}, "[13]": {"experiment": "Antiproliferative activity against human KMM1 cells after 72 hrs by CellTiter-Glo assay", "format": "functional, cell-based", "conditions": "KMM-1, 72 h"}, "[14]": {"experiment": "Antiproliferative activity against human U266B1 cells harboring BRAF mutant after 72 hrs by CellTiter-Glo assay", "format": "functional, cell-based", "conditions": "U-266, 72 h"}, "KMS-12-BM": {"test_system": "KMS-12-BM", "experiment": "Induction of apoptosis in human KMS-12-BM cells assessed as increase in cleaved caspase 3 levels at […] after 4 to 72 hrs by Western blot method", "format": "functional, cell-based"}},
  "note": "The source made the active and inactive calls. No cut-off for these calls is given here.",
  "data": [
    {"smiles": "C[C@@H]1C[C@H](N)CN(c2ccncc2Nc2ncc3ccc(-c4c(F)cccc4F)nn23)C1", "values": [
      {"measurement": "CL", "setting": "[1]", "value": 23.3, "unit": "mL/min/kg"},
      {"measurement": "IC50", "setting": "[2]", "value": 1, "unit": "µM"},
      {"measurement": "Activity", "setting": "[3]", "value": 4.2, "unit": "%"},
      {"measurement": "Activity", "setting": "[4]", "value": 0.65, "unit": "%"},
      {"measurement": "Activity", "setting": "[5]", "value": 6.1, "unit": "%"},
      {"measurement": "Activity", "setting": "[6]", "value": 7, "unit": "%"},
      {"measurement": "Activity", "setting": "[7]", "value": 8.4, "unit": "%"},
      {"measurement": "Activity", "setting": "[8]", "value": 0.6, "unit": "%"},
      {"measurement": "Activity", "setting": "[9]", "value": 0.4, "unit": "%"},
      {"measurement": "IC50", "setting": "[10]", "value": 0.13, "unit": "µM"},
      {"measurement": "IC50", "setting": "[11]", "value": 0.393, "unit": "µM"},
      {"measurement": "IC50", "setting": "[12]", "value": 0.457, "unit": "µM"},
      {"measurement": "IC50", "setting": "[13]", "value": 2.12, "unit": "µM"},
      {"measurement": "IC50", "setting": "[14]", "value": 10, "unit": "µM"},
      {"measurement": "Activity", "setting": "KMS-12-BM", "value": "Active"}
    ]}
  ]
}
